Assay results taken from ChEMBL document CHEMBL2440054, “Largazole Arrests Cell Cycle at G1 Phase and Triggers Proteasomal Degradation of E2F1 in Lung Cancer Cells” (ACS Med Chem Lett, 2013).
The source made the active and inactive calls. The rule behind the calls is not given here.

Experiments:
A549 [1] = assay: Upregulation of p21 mRNA expression in human A549 cells at 0.1 uM after 12 hrs by RT-PCR analysis; assay type: functional, cell-based
Procedure, shortened: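 A549 cells at 0.1 μM over a time course. RNA extracted, and p21 mRNA assessed by RT-PCR with specific primers.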

A549 [2] = assay: Upregulation of p21 protein expression in human A549 cells at 0.1 uM after 6 hrs by Western blotting analysis; assay type: functional, cell-based
Procedure, shortened: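 A549 cells exposed to 0.1 μM over a time course, then lysed and Western blotted for G1 regulators including p21 and p27.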

A549 [3] = assay: Downregulation of E2F1 in human A549 cell nucleus at 0.1 uM after 6 to 24 hrs by Western blotting analysis; assay type: functional, cell-based
Procedure, shortened: (§1)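 A549 cells exposed to 0.1 μM largazole for indicated times. Cytoplasmic and nuclear fractions separated, then Western blotted for E2F1.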

[4] = target: Transcription factor E2F1 (Homo sapiens) (UniProt Q01094); assay: Inhibition of E2F1 in human A549 cells assessed as downregulation of DHFR gene expression at 0.1 uM after 6 to 36 hrs by RT-PCR analysis; assay type: cell-based
Transcription factor E2F1 (Homo sapiens), sequence (Q01094 whole entry): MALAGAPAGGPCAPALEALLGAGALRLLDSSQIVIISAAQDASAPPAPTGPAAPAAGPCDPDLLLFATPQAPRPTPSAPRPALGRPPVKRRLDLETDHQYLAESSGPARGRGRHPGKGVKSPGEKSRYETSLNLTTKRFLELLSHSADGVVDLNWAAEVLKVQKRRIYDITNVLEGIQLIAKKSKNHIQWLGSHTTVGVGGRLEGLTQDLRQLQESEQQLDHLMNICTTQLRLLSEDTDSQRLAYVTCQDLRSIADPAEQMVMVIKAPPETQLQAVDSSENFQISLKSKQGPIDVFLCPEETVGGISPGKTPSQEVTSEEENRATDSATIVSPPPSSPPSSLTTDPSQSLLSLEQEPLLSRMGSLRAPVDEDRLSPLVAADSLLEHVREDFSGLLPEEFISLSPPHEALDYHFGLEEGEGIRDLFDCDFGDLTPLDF
Procedure, shortened: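 A549 cells given 0.1 μM over a time course. RNA extracted and RT-PCR run with gene-specific primers. Bands quantified by densitometry and normalized to GAPDH.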

[5] = target: Transcription factor E2F1 (Homo sapiens) (UniProt Q01094); assay: Induction of E2F1 degradation in human 16HBE cells at 0.1 uM after 12 to 24 hrs by Western blotting analysis; assay type: cell-based
Procedure, shortened: (§2)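 Each cell line (16-HBE, 95D, L78, H1975, H460) treated with 0.1 μM largazole for indicated times. Lysates Western blotted for E2F1.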

[6] = Cytotoxicity against human L78 cells after 48 hrs by CCK-8 assay; assay type: functional, cell-based; conditions: L78, 48 h
Procedure, shortened: (§3)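 Cells treated with a range of largazole concentrations for 48 h. Proliferation read by CCK-8 assay; IC50 derived from the concentration series.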

A549 [7] = assay: Cell cycle arrest in human A549 cells assessed as accumulation at G1 phase at 0.06 uM after 24 hrs by propidium iodide staining-based flow cytometric analysis (reference value: 48.3%); assay type: functional
[8] = Cytotoxicity against human 95-D cells after 48 hrs by CCK-8 assay; assay type: functional, cell-based; procedure, shortened: as §3
NCI-H460 [9] = assay: Cell cycle arrest in human NCI-H460 cells assessed as accumulation at G2 phase at 0.1 uM after 24 hrs by propidium iodide staining-based flow cytometric analysis (reference value: 9.5%); assay type: functional
[10] = target: Transcription factor E2F1 (Homo sapiens) (UniProt Q01094); assay: Induction of E2F1 degradation in human L78 cells at 0.1 uM after 12 to 24 hrs by Western blotting analysis; assay type: cell-based; procedure, shortened: as §2
[11] = target: Transcription factor E2F1 (Homo sapiens) (UniProt Q01094); assay: Induction of E2F1 translocation from nucleus to cytoplasm in human A549 cells at 0.1 uM after 12 to 24 hrs by DAPI staining-based immunofluorescence analysis; assay type: cell-based
Procedure, shortened: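 A549 cells given 0.1 μM largazole for 12 to 24 h. Immunofluorescence with anti-E2F1 antibody, nuclei counterstained with DAPI.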

[12] = Cytotoxicity against human SPCA1 cells after 48 hrs by CCK-8 assay; assay type: functional, cell-based; conditions: SPCA1, 48 h; procedure, shortened: as §3
NCI-H460 [13] = assay: Cell cycle arrest in human NCI-H460 cells assessed as accumulation at S phase at 0.1 uM after 24 hrs by propidium iodide staining-based flow cytometric analysis (reference value: 31.6%); assay type: functional
A549 [14] = assay: Growth inhibition of human A549 cells at 0.1 uM after 24 to 48 hrs by trypan blue exclusion assay; assay type: functional, cell-based
Procedure, shortened: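 Cells treated with largazole for indicated times. Viability evaluated by trypan blue exclusion.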

A549 [15] = assay: Upregulation of p21 protein expression in human A549 cells at 0.1 uM after 6 hrs by Western blotting analysis in presence of Hsp90 inhibitor 17-AAG; assay type: functional, cell-based
Procedure, shortened: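 A549 cells treated 6 h with 0.1 μM, with or without 1 μM 17-AAG, then lysed and Western blotted. p21 quantified by densitometry and normalized to β-actin.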

[16] = target: Transcription factor E2F1 (Homo sapiens) (UniProt Q01094); assay: Induction of E2F1 degradation in human NCI-H1975 cells at 0.1 uM after 12 to 24 hrs by Western blotting analysis; assay type: cell-based; procedure, shortened: as §2
A549 [17] = assay: Downregulation of E2F1 in human A549 cell cytoplasm at 0.1 uM after 6 to 24 hrs by Western blotting analysis; assay type: functional, cell-based; procedure, shortened: as §1
[18] = target: Histone deacetylase 1 (Homo sapiens) (UniProt Q13547); conditions: A549, 0.01 to 1 uM
Histone deacetylase 1 (Homo sapiens), sequence (Q13547 whole entry): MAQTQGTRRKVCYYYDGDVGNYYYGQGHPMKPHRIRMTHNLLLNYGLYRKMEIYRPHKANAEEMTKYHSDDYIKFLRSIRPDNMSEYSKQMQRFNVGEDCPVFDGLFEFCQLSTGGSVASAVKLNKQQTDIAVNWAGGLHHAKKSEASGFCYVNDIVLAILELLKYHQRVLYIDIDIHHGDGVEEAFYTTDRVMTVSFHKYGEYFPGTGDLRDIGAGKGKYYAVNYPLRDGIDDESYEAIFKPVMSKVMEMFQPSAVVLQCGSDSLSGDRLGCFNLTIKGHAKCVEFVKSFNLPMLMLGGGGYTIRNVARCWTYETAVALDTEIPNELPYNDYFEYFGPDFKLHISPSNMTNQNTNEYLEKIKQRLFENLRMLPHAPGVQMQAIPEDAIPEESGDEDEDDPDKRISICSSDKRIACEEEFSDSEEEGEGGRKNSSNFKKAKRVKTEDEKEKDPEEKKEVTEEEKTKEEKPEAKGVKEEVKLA

[19] = target: T1, Retinoblastoma-associated protein (Homo sapiens) (UniProt P06400); assay: Dephosphorylation of Rb in human A549 cells at 0.1 uM after 6 to 12 hrs by Western blotting analysis; assay type: cell-based
T1 sequence (whole entry): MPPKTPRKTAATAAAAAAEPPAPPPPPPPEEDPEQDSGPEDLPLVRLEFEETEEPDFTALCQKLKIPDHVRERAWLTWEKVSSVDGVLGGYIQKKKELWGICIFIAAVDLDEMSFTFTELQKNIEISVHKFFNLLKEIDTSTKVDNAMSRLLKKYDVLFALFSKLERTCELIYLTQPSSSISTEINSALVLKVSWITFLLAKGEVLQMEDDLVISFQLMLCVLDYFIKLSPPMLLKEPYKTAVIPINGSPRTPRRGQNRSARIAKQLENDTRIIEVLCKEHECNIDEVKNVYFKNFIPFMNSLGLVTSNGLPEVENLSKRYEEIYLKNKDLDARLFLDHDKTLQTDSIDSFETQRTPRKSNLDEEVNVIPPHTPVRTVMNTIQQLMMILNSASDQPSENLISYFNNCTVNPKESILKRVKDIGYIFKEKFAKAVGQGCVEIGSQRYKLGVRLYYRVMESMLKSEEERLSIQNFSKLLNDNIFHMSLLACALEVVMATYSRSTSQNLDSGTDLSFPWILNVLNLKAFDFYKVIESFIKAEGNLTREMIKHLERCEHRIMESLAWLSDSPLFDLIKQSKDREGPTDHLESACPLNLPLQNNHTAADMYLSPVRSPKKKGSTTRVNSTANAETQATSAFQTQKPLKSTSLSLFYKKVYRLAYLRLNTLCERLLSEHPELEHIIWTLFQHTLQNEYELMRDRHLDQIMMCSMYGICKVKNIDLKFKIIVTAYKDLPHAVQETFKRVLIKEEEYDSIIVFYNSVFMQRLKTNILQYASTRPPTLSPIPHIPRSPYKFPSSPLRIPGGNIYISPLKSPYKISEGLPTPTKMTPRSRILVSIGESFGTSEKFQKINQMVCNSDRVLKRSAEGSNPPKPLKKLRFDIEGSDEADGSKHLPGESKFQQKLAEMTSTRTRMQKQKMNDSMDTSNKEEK

A549 [20] = assay: Induction of apoptosis in human A549 cells assessed as increase in PARP cleavage at 0.1 uM after 48 hrs by Western blotting analysis; assay type: functional, cell-based
Procedure, shortened: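 A549 cells exposed to 0.1 μM for a time course, then lysed and Western blotted. Read-outs are pro- and cleaved caspase-9, pro- and active caspase-3, and cleaved PARP.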

NCI-H460 [21] = assay: Cell cycle arrest in human NCI-H460 cells assessed as accumulation at G2 phase at 0.06 uM after 24 hrs by propidium iodide staining-based flow cytometric analysis (reference value: 9.5%); assay type: functional
[22] = target: Histone deacetylase 1 (Homo sapiens) (UniProt Q13547); conditions: A549, 0.1 uM

## CCCCCCCC(=O)SCC/C=C/[C@@H]1CC(=O)NCc2nc(cs2)C2=N[C@@](C)(CS2)C(=O)N[C@@H](C(C)C)C(=O)O1 [LARGAZOLE]
A549 [1]
  Activity: Active
A549 [2]
  Activity: Active
A549 [3]
  Activity: Active
[4]
  inhibition: Active
[5]
  Activity: inactive
[6]
  IC50: 570 nM
A549 [7]
  Activity: 90.4%
[8]
  IC50: 420 nM
NCI-H460 [9]
  Activity: 5.3%
[10]
  Activity: Active
[11]
  Activity: Active
[12]
  IC50: 140 nM
NCI-H460 [13]
  Activity: 10.6%
A549 [14]
  growth inhibition (GI): Active
A549 [15]
  Activity: inactive
[16]
  Activity: Active
A549 [17]
  Activity: Active
[18]
  inhibition: Active
[19]
  Activity: Active
A549 [20]
  Activity: Active
NCI-H460 [21]
  Activity: 10.8%
[22]
  inhibition: Active
